{"source": "paper PMC4000071", "about": "(Journal of Toxicologic Pathology, 2014)", "key": {"guinea pig": {"system": "guinea pig", "conditions": "0.6 µmol/kg. p.o.; cited from earlier work"}, "[1]": {"target": "5-HT1B receptors in the rat cerebral cortex (Rattus norvegicus, UniProt P28564)", "sequence (P28564 whole entry)": "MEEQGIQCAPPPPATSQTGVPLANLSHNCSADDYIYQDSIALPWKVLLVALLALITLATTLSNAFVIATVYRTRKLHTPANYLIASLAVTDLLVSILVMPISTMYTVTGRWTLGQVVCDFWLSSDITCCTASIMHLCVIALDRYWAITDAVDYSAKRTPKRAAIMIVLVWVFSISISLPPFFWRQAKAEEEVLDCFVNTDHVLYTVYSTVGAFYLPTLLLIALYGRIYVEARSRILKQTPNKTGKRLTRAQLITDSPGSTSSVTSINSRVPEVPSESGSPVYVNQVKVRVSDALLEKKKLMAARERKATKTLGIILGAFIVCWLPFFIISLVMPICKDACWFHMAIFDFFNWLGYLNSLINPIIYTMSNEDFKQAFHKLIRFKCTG", "experiment": "5-HT1B receptor binding in rat cerebral cortex"}, "p-glycoprotein": {"system": "p-glycoprotein", "conditions": "cited from earlier work"}, "[2]": {"target": "human 5-hydroxytryptamine 1B (serotonin, or 5-HT1B) receptor", "conditions": "antagonist; cited from earlier work"}, "healthy volunteers": {"system": "healthy volunteers", "conditions": "single ascending oral doses from 1 to 40 mg; cited from earlier work"}, "1-month": {"experiment": "1-month", "type": "in vivo, beagle dogs", "conditions": "dog; for mean brain concentration relative to that at 2.3 mg/kg: 4 weeks", "method_in_brief": "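Beagles (7 males, 5 females) were dosed once daily by oral gavage for 4 weeks at 0, 2.3, 14 or 47 mg/kg/day. The vehicle was 0.1 M lactic acid in water (pH 3.0) at 5 mL/kg. Plasma was sampled on Days 1, 7 and 28. At necropsy, brain stem, hippocampus and frontal lobe were taken for drug measurement. Terminal plasma and brain concentrations are reported.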"}, "adrenergic α1A receptor": {"target": "T1, adrenergic α1A receptor (Homo sapiens, UniProt P35348)", "T1 sequence (P35348 1-466)": "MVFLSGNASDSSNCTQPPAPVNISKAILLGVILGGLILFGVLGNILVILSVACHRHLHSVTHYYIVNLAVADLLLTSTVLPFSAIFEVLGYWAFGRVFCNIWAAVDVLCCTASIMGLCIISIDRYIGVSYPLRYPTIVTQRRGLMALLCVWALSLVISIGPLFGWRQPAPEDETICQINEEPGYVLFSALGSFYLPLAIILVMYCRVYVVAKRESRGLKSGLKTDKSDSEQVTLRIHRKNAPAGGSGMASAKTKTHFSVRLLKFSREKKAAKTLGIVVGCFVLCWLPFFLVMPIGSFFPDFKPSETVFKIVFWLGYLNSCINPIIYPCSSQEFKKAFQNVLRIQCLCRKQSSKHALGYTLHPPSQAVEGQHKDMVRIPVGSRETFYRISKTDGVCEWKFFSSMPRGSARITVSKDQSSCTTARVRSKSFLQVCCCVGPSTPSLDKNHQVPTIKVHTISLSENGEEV", "experiment": "secondary pharmacology screens, α1A", "type": "biochemical", "conditions": "10 µM"}, "beagle dogs [3]": {"system": "beagle dogs", "experiment": "1-month toxicity study, in-life, clinical pathology and pathology", "type": "in vivo", "conditions": "dog"}, "dog pharmacokinetics": {"experiment": "dog pharmacokinetics", "type": "in vivo"}, "rat": {"system": "rat", "experiment": "rat 1- and 3-month repeat dose toxicity", "type": "in vivo"}, "beagle dogs [4]": {"system": "beagle dogs", "experiment": "1-month", "type": "in vivo"}, "dogs": {"system": "dogs", "experiment": "cardiovascular telemetry study in dogs", "type": "in vivo", "conditions": "dog"}, "adrenergic α1D receptor": {"target": "T2, adrenergic α1D receptor (Homo sapiens, UniProt P25100)", "T2 sequence (P25100 1-572)": "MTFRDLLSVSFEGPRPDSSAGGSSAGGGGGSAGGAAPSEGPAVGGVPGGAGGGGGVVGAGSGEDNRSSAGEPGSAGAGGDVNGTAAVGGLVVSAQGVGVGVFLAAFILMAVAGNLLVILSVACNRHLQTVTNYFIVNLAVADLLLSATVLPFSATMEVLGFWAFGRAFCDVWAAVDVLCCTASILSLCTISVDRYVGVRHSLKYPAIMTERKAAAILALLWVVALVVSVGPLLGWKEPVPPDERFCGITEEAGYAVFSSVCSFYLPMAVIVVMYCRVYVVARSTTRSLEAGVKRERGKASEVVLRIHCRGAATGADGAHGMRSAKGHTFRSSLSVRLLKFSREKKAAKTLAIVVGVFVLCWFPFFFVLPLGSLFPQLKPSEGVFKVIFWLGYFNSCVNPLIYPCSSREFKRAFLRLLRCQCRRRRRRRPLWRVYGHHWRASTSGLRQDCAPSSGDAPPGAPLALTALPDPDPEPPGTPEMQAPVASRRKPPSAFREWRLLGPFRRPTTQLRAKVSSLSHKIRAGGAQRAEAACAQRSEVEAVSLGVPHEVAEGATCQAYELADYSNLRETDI", "experiment": "secondary pharmacology screens, α1D", "type": "binding", "conditions": "10 µM"}, "[5]": {"conditions": "1-month, 47 mg/kg/day, 4 affected dogs"}, "[6]": {"conditions": "1-month, 47 mg/kg/day, Week 2 until end of dosing"}}, "data": [{"smiles": "COc1cc2c(c(N3CCN(C)CC3)c1)O[C@@H](C(=O)Nc1ccc(N3CCOCC3)cc1)CC2", "note": "[AZD3783, (2R)-6-methoxy-8-(4-methylpiperazin-1-yl)-N-(4-morpholin-4-ylphenyl) chromane-2-carboxamide]", "values": [{"measurement": "anxiolytic and anti-depressant efficacy", "setting": "guinea pig", "result": "elicit effects indicative of anxiolytic and anti-depressant efficacy"}, {"measurement": "extracellular serotonin in the brain", "setting": "guinea pig", "result": "increase extracellular serotonin in the brain"}, {"measurement": "Ki", "setting": "[1]; rat cerebral cortex", "result": 51, "unit": "nM"}, {"measurement": "affinity lower than for the guinea pig or human 5-HT1B receptors", "setting": "[1]; rat vs guinea pig or human", "result": "approximately 4 fold"}, {"measurement": "p-glycoprotein substrate", "setting": "p-glycoprotein", "result": "not likely to be a p-glycoprotein substrate"}, {"measurement": "Ki", "setting": "[2]", "result": 12.5, "unit": "nM"}, {"measurement": "tolerability", "setting": "healthy volunteers", "result": "well tolerated"}, {"measurement": "mean brain concentration relative to that at 2.3 mg/kg", "setting": "1-month; 14 mg/kg", "result": 38, "unit": "fold"}, {"measurement": "mean brain concentration relative to that at 2.3 mg/kg", "setting": "1-month; 47 mg/kg", "result": 460, "unit": "fold"}, {"measurement": "brain/plasma concentration ratio", "setting": "1-month; across the dose range, after 4 weeks of dosing", "result": "approximately 4"}, {"measurement": "activity at adrenergic α1A receptor", "setting": "adrenergic α1A receptor", "result": "antagonist"}, {"measurement": "ECG", "setting": "beagle dogs [3]; 1-month", "result": "no treatment-related effect on ECG"}, {"measurement": "pathological findings in spinal cord or any CNS tissues", "setting": "beagle dogs [3]; 1-month, 2.3 mg/kg/day", "result": "no pathological findings"}, {"measurement": "pathological findings in spinal cord or any CNS tissues", "setting": "beagle dogs [3]; 1-month, 14 mg/kg/day", "result": "no pathological findings"}, {"measurement": "dogs with mild to marked increases in liver enzymes (incidence)", "setting": "beagle dogs [3]; 1-month, 47 mg/kg/day", "result": "4 of 12"}, {"measurement": "electron microscopy of liver and gallbladder", "setting": "beagle dogs [3]; 1-month, 47 mg/kg/day", "result": "lamellar bodies consistent with PLD"}, {"measurement": "liver microscopic findings", "setting": "beagle dogs [3]; 1-month, 47 mg/kg/day", "result": "inflammatory cell infiltration, degenerative and necrotic changes in the centrilobular region and moderate pigments in histiocytes"}, {"measurement": "lymphoid tissues microscopic findings", "setting": "beagle dogs [3]; 1-month, 47 mg/kg/day", "result": "increased incidence and severity of lymphocytolysis"}, {"measurement": "ALT increase in affected dogs", "setting": "beagle dogs [3]; [5]", "result": "up to 17 fold vs. pretest"}, {"measurement": "Aspartate aminotransferase (AST) increase in affected dogs", "setting": "beagle dogs [3]; [5]", "result": "up to 7 fold vs. pretest"}, {"measurement": "GLDH increase in affected dogs", "setting": "beagle dogs [3]; [5]", "result": "up to 37 fold vs. pretest"}, {"measurement": "alanine aminotransferase (ALT) group mean elevation", "setting": "beagle dogs [3]; [6]", "result": "approximately 3 fold"}, {"measurement": "glutamate dehydrogenase (GLDH) group mean elevation", "setting": "beagle dogs [3]; [6]", "result": "~7", "unit": "fold"}, {"measurement": "mortality", "setting": "beagle dogs [3]; 1-month, 2.3, 14, 47 mg/kg/day", "result": "All animals survived to scheduled necropsy"}, {"measurement": "ophthalmology observations", "setting": "beagle dogs [3]; 1-month, all doses", "result": "No treatment-related observations were seen in the eyes of any dog"}, {"measurement": "platelet counts increase", "setting": "beagle dogs [3]; 1-month, females, 47 mg/kg/day", "result": "24–52%"}, {"measurement": "platelet counts increase", "setting": "beagle dogs [3]; 1-month, males, 47 mg/kg/day", "result": "10–15%"}, {"measurement": "pathological findings in spinal cord or any CNS tissues", "setting": "beagle dogs [3]; recovery animals previously dosed at 47 mg/kg/day", "result": "no pathological findings"}, {"measurement": "steady state volume of distribution", "setting": "dog pharmacokinetics", "result": 4.3, "unit": "L/kg"}, {"measurement": "plasma clearance", "setting": "dog pharmacokinetics; after IV dosing", "result": 18, "unit": "mL/min/kg"}, {"measurement": "F (oral)", "setting": "dog pharmacokinetics; oral dosing", "result": 58, "unit": "%"}, {"measurement": "PLD", "setting": "rat", "result": "caused generalized PLD"}, {"measurement": "nervous tissue pathology", "setting": "rat; 1 month, 126 mg/kg/day", "result": "minimal neuronal vacuolation in the DRG and brain stem"}, {"measurement": "nervous tissue pathology (DRG, brain stem, spinal cord)", "setting": "rat; 3 months, 100 mg/kg/day, unpublished results", "result": "minimal to slight neuronal vacuolation with eosinophilic deposits"}, {"measurement": "brain microscopic findings", "setting": "beagle dogs [4]; 2.3 mg/kg/day, 4 weeks", "result": "No treatment-related microscopic change in the brain"}, {"measurement": "brain microscopic findings, other three dogs", "setting": "beagle dogs [4]; 47 mg/kg/day, 4 weeks", "result": "minimal to moderate foamy cytoplasmic vacuolation of neurons"}, {"measurement": "mortality", "setting": "beagle dogs [4]; a male in the 47 mg/kg/day group, severe clinical signs", "result": "euthanized on Day 20"}, {"measurement": "brain microscopic findings, decedant", "setting": "beagle dogs [4]; male, 47 mg/kg/day, euthanized Day 20", "result": "neuronal degeneration and necrosis microscopically, accompanied by minimal gliosis in the medulla oblongata"}, {"measurement": "brain microscopic findings", "setting": "beagle dogs [4]; two dogs, 14 mg/kg/day, 4 weeks", "result": "minimal granular, yellowish pigmentation in the cytoplasm of neurons in the medulla oblongata"}, {"measurement": "cardiovascular effect (telemetry)", "setting": "dogs; 14 mg/kg/day", "result": "no effect"}, {"measurement": "cardiovascular effect (telemetry)", "setting": "dogs; 47 mg/kg", "result": "modest tachycarda with decrease in blood pressure"}, {"measurement": "binding to adrenergic α1D receptor", "setting": "adrenergic α1D receptor", "result": "binds"}]}]}
